Experimental data from ChEMBL document CHEMBL5096186, “Design, Synthesis, and Biological Evaluation of Novel Pyrimido[4,5-b]indole Derivatives Against Gram-Negative Multidrug-Resistant Pathogens” (J Med Chem, 2021).
≈ marks a conversion by molar mass, not a printed value.

What was measured:
Escherichia coli [1] = assay: Antibacterial activity against ESBL-producing multidrug resistant Escherichia coli assessed as reduction in bacterial growth incubated for 18 to 20 hrs by CLSI based microdilution method; assay type: functional; settings: time 18-20 hrs
How it was run: (§1)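 Broth microdilution per CLSI. Compounds dissolved in DMSO (levofloxacin and meropenem in water) as 64 μg/mL stock, then serial twofold dilutions in broth giving 64 to 0.008 μg/mL. […] Clinical isolates tested as several strains per group; racemic GP-1 served as positive control; values given as MIC ranges.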

Escherichia coli [2] = assay: Antibacterial activity against multidrug resistant wild type Escherichia coli ATCC BAA-2340 assessed as reduction in bacterial growth incubated for 18 to 20 hrs by CLSI based microdilution method; assay type: functional; settings: time 18-20 hrs; how it was run: as §1
Escherichia coli [3] = assay: Antibacterial activity against multidrug resistant wild type Escherichia coli NCTC 13353 assessed as reduction in bacterial growth incubated for 18 to 20 hrs by CLSI based microdilution method; assay type: functional; settings: time 18-20 hrs; how it was run: as §1
Klebsiella pneumoniae [4] = assay: Antibacterial activity against KPC2-producing multidrug resistant Klebsiella pneumoniae assessed as reduction in bacterial growth incubated for 18 to 20 hrs by CLSI based microdilution method; assay type: functional; settings: time 18-20 hrs; how it was run: as §1
Klebsiella pneumoniae [5] = assay: Antibacterial activity agains wild type Klebsiella pneumoniae ATCC BAA-1705 assessed as reduction in bacterial growth incubated for 18 to 20 hrs by CLSI based microdilution method; assay type: functional; settings: time 18-20 hrs
How it was run: (§2)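 CLSI broth microdilution. Compounds in DMSO (levofloxacin and meropenem in water), serial twofold dilutions in broth, 64 to 0.008 μg/mL. […] Results reported as MIC ranges across strains.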

Klebsiella pneumoniae [6] = assay: Antibacterial activity agains wild type Klebsiella pneumoniae ATCC BAA-2470 assessed as reduction in bacterial growth incubated for 18 to 20 hrs by CLSI based microdilution method; assay type: functional; settings: time 18-20 hrs; how it was run: as §1
Acinetobacter baumannii [7] = assay: Antibacterial activity agains OXA23-producing multidrug resistant Acinetobacter baumannii assessed as reduction in bacterial growth incubated for 18 to 20 hrs by CLSI based microdilution method; assay type: functional; settings: time 18-20 hrs; how it was run: as §1
Acinetobacter baumannii [8] = assay: Antibacterial activity against wild type Acinetobacter baumannii NCTC 13304 assessed as reduction in bacterial growth incubated for 18 to 20 hrs by CLSI based microdilution method; assay type: functional; settings: time 18-20 hrs; how it was run: as §1
Pseudomonas aeruginosa [9] = assay: Antibacterial activity against IMP4-producing multidrug resistant Pseudomonas aeruginosa assessed as reduction in bacterial growth incubated for 18 to 20 hrs by CLSI based microdilution method; assay type: functional; settings: time 18-20 hrs; how it was run: as §1
Pseudomonas aeruginosa [10] = assay: Antibacterial activity against wild type Pseudomonas aeruginosa ATCC 27853 assessed as reduction in bacterial growth incubated for 18 to 20 hrs by CLSI based microdilution method; assay type: functional; settings: time 18-20 hrs; how it was run: as §2
[11] = Metabolic stability in rat liver microsome assessed as elimination half life at 0.1 uM in presence of NADPH incubated upto 60 mins by LC-MS/MS analysis; assay type: ADME; settings: liver microsomes, read-out: beta t1/2
How it was run: (§3)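 Compound at 0.1 μM final, in 0.01% DMSO with 0.005% BSA. Incubated with rat or human liver microsomes at 0.33 mg/mL in 0.1 M Tris-HCl, pH 7.4, with 5 mM MgCl₂ and 1 mM NADPH, at 37 °C. Samples at 0, 7, 17, 30 and 60 min quenched with cold methanol and analysed by LC-MS/MS. Half-life, Cl_int and MF% derived as previously described.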

[12] = Metabolic stability in human liver microsome assessed as elimination half life at 0.1 uM in presence of NADPH incubated upto 60 mins by LC-MS/MS analysis; assay type: ADME; settings: liver microsomes, read-out: beta t1/2; how it was run: as §3
[13] = Metabolic stability in rat liver microsome assessed as intrinsic clearance at 0.1 uM in presence of NADPH incubated upto 60 mins by LC-MS/MS analysis; assay type: ADME; settings: microsomes, 1 h; how it was run: as §3
[14] = Metabolic stability in human liver microsome assessed as intrinsic clearance at 0.1 uM in presence of NADPH incubated upto 60 mins by LC-MS/MS analysis; assay type: ADME; settings: microsomes, 1 h; how it was run: as §3
[15] = Metabolic stability in rat liver microsome assessed as metabolic bioavailability at 0.1 uM in presence of NADPH incubated upto 60 mins by LC-MS/MS analysis; assay type: ADME; settings: liver microsomes; how it was run: as §3
[16] = Metabolic stability in human liver microsome assessed as metabolic bioavailability at 0.1 uM in presence of NADPH incubated upto 60 mins by LC-MS/MS analysis; assay type: ADME; settings: liver microsomes; how it was run: as §3
[17] = AUC (0 to infinity) in Sprague-Dawley rat at 5 mg/kg, iv measured upto 24 hrs by LC-MS/MS analysis; assay type: ADME, organism-based; parameters: time < 24 hrs, dose 5 mg/kg, route iv; settings: in vivo
How it was run: (§4)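 Male Sprague-Dawley rats, n = 3 per group, single intravenous dose. For 4 mg/kg: 180–280 g rats, vehicle 5% DMSO + 5% EtOH + 40% PEG300 + 50% saline, blood from the retrobulbar vein at 0.05–24 h. For 5 and 20 mg/kg: 180–300 g rats, vehicle 5% DMSO + 5% solutol + 90% saline, sampled at 0.083–24 h. Plasma quantified by LC/MS/MS. Parameters from mean plasma concentration by noncompartmental analysis; values are mean ± standard deviation.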

[18] = Elimination half life in Sprague-Dawley rat at 5 mg/kg, iv measured upto 24 hrs by LC-MS/MS analysis; assay type: ADME, organism-based; settings: in vivo, read-out: beta t1/2 (converted); how it was run: as §4
[19] = MRT in Sprague-Dawley rat at 5 mg/kg, iv measured upto 24 hrs by LC-MS/MS analysis; assay type: ADME, organism-based; settings: in vivo; how it was run: as §4
[20] = Clearance in Sprague-Dawley rat at 5 mg/kg, iv measured upto 24 hrs by LC-MS/MS analysis; assay type: ADME, organism-based; settings: in vivo; how it was run: as §4
[21] = Volume of distribution at the steady state in Sprague-Dawley rat at 5 mg/kg, iv measured upto 24 hrs by LC-MS/MS analysis; assay type: ADME, organism-based; settings: in vivo, read-out: Vdss; how it was run: as §4
[22] = target: hERG (KCNH2) potassium channel (Homo sapiens, UniProt Q12809); assay: Inhibition of hERG potassium channel assessed as maximum inhibition rate at 40 uM at -80 mV holding potential incubated for 120 seconds by whole cell-automated voltage clamp analysis assay relative to control; assay type: toxicity; settings: time 120 sec
hERG (KCNH2) potassium channel, sequence (Q12809 whole entry): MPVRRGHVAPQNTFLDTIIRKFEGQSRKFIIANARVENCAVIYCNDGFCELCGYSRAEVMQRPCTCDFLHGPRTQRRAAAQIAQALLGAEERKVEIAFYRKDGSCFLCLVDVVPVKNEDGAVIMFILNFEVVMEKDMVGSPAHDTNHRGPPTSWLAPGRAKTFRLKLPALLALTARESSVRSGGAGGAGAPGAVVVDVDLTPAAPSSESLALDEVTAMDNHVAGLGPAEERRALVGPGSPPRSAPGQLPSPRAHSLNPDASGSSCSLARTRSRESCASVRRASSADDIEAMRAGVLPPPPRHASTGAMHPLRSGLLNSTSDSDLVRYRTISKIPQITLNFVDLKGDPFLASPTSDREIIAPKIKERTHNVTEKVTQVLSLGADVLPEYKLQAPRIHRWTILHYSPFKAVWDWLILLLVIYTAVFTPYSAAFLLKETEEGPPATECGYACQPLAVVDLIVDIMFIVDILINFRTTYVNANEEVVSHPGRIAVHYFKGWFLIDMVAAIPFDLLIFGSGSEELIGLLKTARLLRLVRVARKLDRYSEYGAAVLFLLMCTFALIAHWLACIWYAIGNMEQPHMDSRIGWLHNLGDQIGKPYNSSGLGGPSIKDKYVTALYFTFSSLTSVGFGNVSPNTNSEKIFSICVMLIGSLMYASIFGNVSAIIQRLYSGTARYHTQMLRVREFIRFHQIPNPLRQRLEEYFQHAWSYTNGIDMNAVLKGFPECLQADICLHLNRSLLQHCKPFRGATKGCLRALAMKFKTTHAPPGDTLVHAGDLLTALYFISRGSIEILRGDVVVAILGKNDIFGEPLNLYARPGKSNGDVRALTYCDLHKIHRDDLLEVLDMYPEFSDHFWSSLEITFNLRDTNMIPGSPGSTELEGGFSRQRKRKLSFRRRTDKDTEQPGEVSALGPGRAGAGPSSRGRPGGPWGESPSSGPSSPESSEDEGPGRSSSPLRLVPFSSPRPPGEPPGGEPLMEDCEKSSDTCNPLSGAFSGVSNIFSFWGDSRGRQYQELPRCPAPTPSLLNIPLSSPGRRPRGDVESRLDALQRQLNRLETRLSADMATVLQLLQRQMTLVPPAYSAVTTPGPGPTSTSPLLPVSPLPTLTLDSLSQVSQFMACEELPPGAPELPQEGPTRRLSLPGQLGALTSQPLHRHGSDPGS
How it was run: (§5)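 Automated whole-cell patch clamp, holding potential −80 mV. Voltage protocol applied every 20 s. Baseline set with external solution containing 0.1% DMSO and stabilised 3 min. Compound applied until steady state, at least 3 min, then washout. Maximum tested concentration 40 μM, or 3 μM for cisapride as positive control.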

[23] = target: Voltage-gated inwardly rectifying potassium channel KCNH2 (Homo sapiens, UniProt Q12809); assay: Inhibition of hERG potassium channel assessed as […] at -80 mV holding potential incubated for 120 seconds by whole cell-automated voltage clamp analysis assay; assay type: toxicity; how it was run: as §5
Voltage-gated inwardly rectifying potassium channel KCNH2, sequence (Q12809 whole entry): as above

Staphylococcus aureus = assay: Antibacterial activity against methicillin-sensitive Staphylococcus aureus strains 15 1 to 4 assessed as reduction in bacterial growth incubated for 18 to 20 hrs by CLSI based microdilution method; assay type: functional; settings: time 18-20 hrs; how it was run: as §1
[24] = system: Staphylococcus epidermidis; assay: Antibacterial activity against methicillin-sensitive Staphylococcus epidermidis strains 15 1 to 4 assessed as reduction in bacterial growth incubated for 18 to 20 hrs by CLSI based microdilution method; assay type: functional; settings: time 18-20 hrs; how it was run: as §1
Escherichia coli [25] = assay: Antibacterial activity against ESBL-producing Escherichia coli ATCC 35218 strains 15 1 to 3 assessed as reduction in bacterial growth incubated for 18 to 20 hrs by CLSI based microdilution method; assay type: functional; settings: time 18-20 hrs; how it was run: as §2
Escherichia coli [26] = assay: Antibacterial activity against Escherichia coli ATCC 35218 strains 15 1 to 3 assessed as reduction in bacterial growth incubated for 18 to 20 hrs by CLSI based microdilution method; assay type: functional; settings: time 18-20 hrs; how it was run: as §2
Pseudomonas aeruginosa [27] = assay: Antibacterial activity against multidrug resistant Pseudomonas aeruginosa strains 15 1 to 3 assessed as reduction in bacterial growth incubated for 18 to 20 hrs by CLSI based microdilution method; assay type: functional; settings: time 18-20 hrs; how it was run: as §1
[28] = Cytotoxicity against human L02 cells assessed as cell viability measured for 48 hrs by CCK-8 assay; assay type: toxicity, cell-based
How it was run: (§6)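 Cells seeded at 1 × 10⁴ per well and grown for 48 h. Then exposed to test articles at 1–200 μM for another 48 h (n = 6). Viability by CCK-8 added for 2 h, absorbance read at 450 nm. CC50 calculated and reported as the mean.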

[29] = Cytotoxicity against human HEK293 cells assessed as cell viability measured for 48 hrs by CCK-8 assay; assay type: toxicity, cell-based; how it was run: as §6

Structure (SMILES)	MIC (Escherichia coli [1]) [µg/mL]	MIC (Escherichia coli [2]) [µg/mL]	MIC (Escherichia coli [3]) [µg/mL]	MIC (Klebsiella pneumoniae [4]) [µg/mL]	MIC (Klebsiella pneumoniae [5]) [µg/mL]	MIC (Klebsiella pneumoniae [6]) [µg/mL]	MIC (Acinetobacter baumannii [7]) [µg/mL]	MIC (Acinetobacter baumannii [8]) [µg/mL]	MIC (Pseudomonas aeruginosa [9]) [µg/mL]	MIC (Pseudomonas aeruginosa [10]) [µg/mL]	half-life at 0.1 µM [11] [h]	half-life at 0.1 µM [12] [h]	CLH [13] [mL/min/g]	CLH [14] [mL/min/g]	Fh at 1 h, 0.1 µM [15] [%]	Fh at 1 h, 0.1 µM [16] [%]	AUC(0-inf) [17] [ng·h/mL]	half-life [18] [h]	MRT [19] [h]	clearance [20] [mL/min/kg]	also measured
[2H]C([2H])([2H])Nc1cc(F)cc2c1[nH]c1nc(Oc3cnc(C)nc3)nc(N3CC(=C(C)[C@@H](C)N)C3)c12	0.5 (≈ 1.11 µM)	0.25 (≈ 0.554 µM)	0.125 (≈ 0.277 µM)	1 (≈ 2.21 µM)	4 (≈ 8.86 µM)	2 (≈ 4.43 µM)	0.25 (≈ 0.554 µM)	0.25 (≈ 0.554 µM)	4 (≈ 8.86 µM)	2 (≈ 4.43 µM)	0.163	2.98	215	11.7	17.2	62.6	634	6.5	5.6	132	Vd [21]: 44.5 L/kg
[2H]C([2H])([2H])Nc1cc(F)cc2c1[nH]c1nc(Oc3cnc(C)nc3)nc(N3CC(=C(C)C(C)N)C3)c12 (stereo not drawn)	0.25 (≈ 0.554 µM)	0.25 (≈ 0.554 µM)	0.125 (≈ 0.277 µM)	1 (≈ 2.21 µM)	4 (≈ 8.86 µM)	2 (≈ 4.43 µM)	0.25 (≈ 0.554 µM)	0.25 (≈ 0.554 µM)	4 (≈ 8.86 µM)	2 (≈ 4.43 µM)	0.337	3.47	104	10.1	30	66	696	7.2	5.9	121	inhibition at 2 min, 40 µM [22]: 14.2%; IC50 [23]: > 40 µM; Vd [21]: 43.2 L/kg
C=CCC(CN)=C1CN(c2nc(Oc3cnc(C)nc3)nc3[nH]c4c(NC)cc(F)cc4c23)C1	0.5 (≈ 1.09 µM)	0.5 (≈ 1.09 µM)	0.25 (≈ 0.543 µM)	2 (≈ 4.34 µM)	4 (≈ 8.69 µM)	2 (≈ 4.34 µM)	0.25 (≈ 0.543 µM)	0.25 (≈ 0.543 µM)	8 (≈ 17.4 µM)	4 (≈ 8.69 µM)	–	–	–	–	–	–	–	–	–	–	MIC (Staphylococcus aureus): < 0.008 µg/mL; MIC [24]: < 0.008 µg/mL; MIC (Escherichia coli [25]): 0.125 µg/mL (≈ 0.271 µM); MIC (Escherichia coli [26]): 0.06 µg/mL (≈ 0.13 µM); MIC (Pseudomonas aeruginosa [27]): 1 µg/mL (≈ 2.17 µM); inhibition at 2 min, 40 µM [22]: 49.1%; IC50 [23]: > 40 µM; CC50 at 48 h [28]: 6.99 µM; CC50 at 48 h [29]: 29 µM
